# Source: PMC10422108 (Journal of Pharmaceutical Analysis, 2023)
# Experiments:
# Lewis lung cancer (LLC) = assay: Antitumor activity in Lewis lung cancer; format: in vivo, C57BL/6J male mice; conditions: LLC mice; PTX 25 mg/kg; PTX-R 14.4, 28.8, 57.6 mg/kg; 11 day; versus control
# [1] = test system: CTL1, OCT1 and OCT2 in LLC cells; assay: PTX-R uptake assay with transporter inhibitors; format: cell-based, mouse; conditions: 100 μmol/L HC-3, 60 μmol/L quinidine or 60 μmol/L cimetidine, 10 min
# Summary of the method: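 LLC cells seeded at 2 × 10^5 cells/mL, grown 48 h, PBS-washed. Preincubated 20 min with inhibitor or PBS, then 4.5 μmol/L test compound ± inhibitor for 10 min. Stopped by three cold PBS washes; lysed 30 min in cold MeOH/0.1% FA containing 100 ng/mL docetaxel internal standard. Extract dried, reconstituted in ACN:H2O 1:9, quantified by LC-MS/MS (MRM).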
smiles,measurement,setting,value
"CC(=O)O[C@H]1C(=O)[C@@]2(C)[C@H]([C@H](OC(=O)c3ccccc3)[C@]3(O)C[C@H](OC(=O)[C@H](O)[C@@H](NC(=O)c4ccccc4)c4ccccc4)C(C)=C1C3(C)C)[C@]1(OC(C)=O)CO[C@@H]1C[C@@H]2O [PTX, paclitaxel]",indices of the spleen and thymus,Lewis lung cancer (LLC),notably reduced
same,cellular uptake in presence of transporter inhibitors,[1],no influence on PTX transport
